Laboratory results taken from ChEMBL document CHEMBL4622992, “New Polyaminoisoprenyl Antibiotics Enhancers against Two Multidrug-Resistant Gram-Negative Bacteria from Enterobacter and Salmonella Species” (J Med Chem, 2020).
Values after ≈ are worked out from the molar mass of the structure shown. Active and inactive are the calls of the source. The calls are words filed in the database; no cut-off is given here.

Experiments:
[1] = tested on: Salmonella typhimurium; test: Potentiation of nalidixic acid-induced antibacterial activity against Salmonella enterica subsp. enterica serovar Typhimurium BN10055 assessed as ratio of the nalidixic acid alone MIC to […] in presence of MIC/4 level of compound incubated for 18 hrs; type: functional
How it was run: (§1)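 Broth microdilution in MH broth, 10^5 CFU inoculum, two-fold antibiotic dilutions, with or without compound at MIC/4. MIC is the lowest concentration with no visible growth after 18 h at 37°C. Gain is antibiotic MIC alone divided by MIC with compound. MICs repeated in at least three independent experiments; up to 5% DMSO.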

[2] = tested on: Klebsiella aerogenes; test: Potentiation of doxycycline-induced antibacterial activity against Enterobacter aerogenes Ea289 assessed as ratio of the doxycycline alone MIC to doxycycline MIC in presence of MIC/4 level of compound incubated for 18 hrs; type: functional; how it was run: as §1
[3] = Toxicity in CHO cells assessed as reduction in cell viability incubated for 24 hrs by WST1 assay; type: cell-based; settings: Chinese hamster (Cricetulus griseus)
How it was run: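 CHO-K1 cells in McCoy's 5A with 10% FCS, exposed in triplicate to 30–1200 μM compound for 24 h at 37°C. After PBS washes, 30 min in medium with 10% WST-1; absorbance at 450 nm. IC50 is the concentration giving 50% loss of viable cells.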

[4] = tested on: Salmonella typhimurium; test: Potentiation of chloramphenicol-induced antibacterial activity against Salmonella enterica subsp. enterica serovar Typhimurium BN10055 assessed as ratio of the chloramphenicol alone MIC to […] in presence of MIC/4 level of compound incubated for 18 hrs; type: functional; how it was run: as §1
[5] = tested on: Klebsiella aerogenes; test: Potentiation of erythromycin-induced antibacterial activity against Enterobacter aerogenes Ea289 assessed as ratio of the erythromycin alone MIC to erythromycin MIC in presence of MIC/4 level of compound incubated for 18 hrs
[6] = tested on: Klebsiella aerogenes; test: Potentiation of chloramphenicol-induced antibacterial activity against Enterobacter aerogenes Ea289 assessed as ratio of the chloramphenicol alone MIC to […] in presence of MIC/4 level of compound incubated for 18 hrs; type: functional; how it was run: as §1
[7] = tested on: Salmonella typhimurium; test: Antibacterial activity against Salmonella enterica subsp. enterica serovar Typhimurium BN10055 containing deltaacrB mutant assessed as inhibition of bacterial growth incubated for 18 hrs; type: organism-based
How it was run: (§2)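 Broth microdilution per CA-SFM in MH broth; inoculum 10⁵ CFU in 200 µL with two-fold serial dilutions; compounds dissolved in DMSO, up to 5% DMSO on bacteria. MIC = lowest concentration with no visible growth after 18 h at 37°C. Repeated at least three times independently.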

[8] = tested on: Salmonella typhimurium; test: Potentiation of erythromycin-induced antibacterial activity against Salmonella enterica subsp. enterica serovar Typhimurium BN10055 assessed as ratio of the erythromycin alone MIC to erythromycin MIC in presence of MIC/4 level of compound incubated for 18 hrs; type: functional; how it was run: as §1
[9] = tested on: Salmonella typhimurium; test: Potentiation of doxycycline-induced antibacterial activity against Salmonella enterica subsp. enterica serovar Typhimurium BN10055 assessed as ratio of the doxycycline alone MIC to doxycycline MIC in presence of MIC/4 level of compound incubated for 18 hrs; type: functional; how it was run: as §1
[10] = tested on: Klebsiella aerogenes; test: Potentiation of nalidixic acid-induced antibacterial activity against Enterobacter aerogenes Ea289 assessed as ratio of the nalidixic acid alone MIC to nalidixic acid MIC in presence of MIC/4 level of compound incubated for 18 hrs
[11] = tested on: Klebsiella aerogenes; test: Antibacterial activity against Enterobacter aerogenes Ea289 containing deltaacrB mutant assessed as inhibition of bacterial growth incubated for 18 hrs; type: organism-based; how it was run: as §2
[12] = tested on: Klebsiella aerogenes; test: Potentiation of chloramphenicol-induced antibacterial activity against Enterobacter aerogenes Ea289 assessed as efficiency index by measuring sum of gain factor for each test compound reported for chloramphenicol/nalidixic acid/doxycycline/erythromycin and divided by concentration of test compound; type: functional; settings: pooled result: one value given for 2 cell lines, strains, targets or settings
How it was run: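 Gain factors (antibiotic MIC alone / MIC with compound at MIC/4; broth dilution, 18 h, 37°C) for erythromycin, doxycycline, nalidixic acid and chloramphenicol are summed, then divided by the compound concentration used in the assay.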

[13] = tested on: Klebsiella aerogenes; test: Induction of outer cell membrane permeabilization in Enterobacter aerogenes Ea289 assessed as induction of nitrocefin hydrolysis at 100 uM incubated for 15 mins; type: organism-based
How it was run: (§3)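 Cells at OD600 0.25 in phosphate buffer (20 mM K2HPO4, 1 mM MgCl2, pH 7.0) with 5 μM CCCP, mixed with nitrocefin 50 μg/mL, then compound at 100 μM. Periplasmic β-lactamase hydrolysis followed by absorbance at 490 nm every 30 s at 37°C.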

[14] = Toxicity in BALB/cByJ mouse assessed as effect on mouse survival at 50 uM, ip measured after 48 hrs; type: organism-based; settings: in vivo
[15] = Toxicity in BALB/cByJ mouse assessed as induction of toxic signs at 50 uM, ip measured after 48 hrs; type: organism-based; settings: in vivo
[16] = Toxicity index, ratio of IC50 for toxicity in CHO cells to concentration of test compound causing at least 8 times decrease of MIC of almost 3 antibiotics (chloramphenicol/nalidixic acid/doxycycline/erythromycin ) against Enterobacter aerogenes Ea289; type: cell-based; settings: hamster, pooled result: one value given for 2 cell lines, strains, targets or settings
[17] = tested on: Klebsiella aerogenes; test: Induction of outer cell membrane permeabilization in Enterobacter aerogenes Ea289 assessed as induction of H33342 dye penetration at 100 uM; type: organism-based
[18] = tested on: Salmonella typhimurium; test: Potentiation of doxycycline-induced antibacterial activity against Salmonella typhimurium assessed as mouse survival rate at 0.5 mg/kg, ip co-treated with 64 mg/kg for doxycycline (reference value: 0%); type: functional, Salmonella enterica subsp. enterica serovar Typhimurium
How it was run: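 Female BALB/cByJ mice, 5-6 weeks, anaesthetized with sevoflurane, infected ip with 200 µL of S. Typhimurium at 10² CFU/mL. Daily dosing with saline, doxycycline 64 mg/kg alone, or doxycycline 64 mg/kg plus 0.5 mg/kg compound. Mice weighed daily; sacrificed at day 1 (n=3), 3 (n=3) or 7 (n=6).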

[19] = tested on: Klebsiella aerogenes; test: Inhibition of AcrAB-TolC in Enterobacter aerogenes Ea289 assessed as retention of 1,2'diNA dye within bacterial membranes at 100 uM relative to control; parameters: scale not given: the % may be the effect or the level left
How it was run: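 Stationary-phase cells at OD600 0.25 in potassium phosphate buffer pH 7.0 with CCCP 5 µM, loaded overnight with 1,2'-diNA 32 µM at 37°C, washed, compound added at 100 µM. Glucose 50 mM added at 300 s to energize efflux. Fluorescence (ex 370/em 420 nm) read every 30 s at 37°C; PAβN 100 µM as reference.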

[20] = tested on: Klebsiella aerogenes; test: Induction of cell transmembrane potential disruption in Enterobacter aerogenes Ea289 assessed as membrane potential by measuring fluorescence level at 100 uM by [DiSC3(5)] based assay (reference value: 0.2%)
[21] = tested on: Klebsiella aerogenes; test: Induction of outer cell membrane permeabilization in Enterobacter aerogenes Ea289 assessed as induction of nitrocefin hydrolysis at 100 uM measured during initial 200 secs; type: organism-based; how it was run: as §3
[22] = tested on: Salmonella typhimurium; test: Antibacterial activity against Salmonella enterica subsp. enterica serovar Typhimurium BN10055 assessed as inhibition of bacterial growth incubated for 18 hrs; type: organism-based; how it was run: as §2
[23] = tested on: Klebsiella aerogenes; test: Antibacterial activity against Enterobacter aerogenes Ea289 assessed as inhibition of bacterial growth incubated for 18 hrs; type: organism-based; how it was run: as §2

Structure (SMILES) | Ratio [1] | Ratio [2] | IC50 at 24 h [3] [µM] | Ratio [4] | Ratio [5] | Ratio [6] | Ratio [8] | Ratio [9] | Ratio [10] | MIC [11] [µM] | Activity_index [12] | selectivity ratio [16] | MIC [22] [µM] | MIC [23] [µM] | other results
CC(C)=CCC/C(C)=C\CCC(C)=CCNCCCCCCCCCCCCN | 8 | 2 | 25.3 | 4 | 1 | 2 | 2 | 8 | 1 | 7.8 (≈ 3.16 µg/mL) | – | – | – | – | MIC [7]: 3.9 µM (≈ 1.58 µg/mL)
CC(C)=CCCC(C)=CCNCCCN(CCCN)CCCN | 128 | 32 | 127 | 16 | 16 | 8 | 4 | 16 | 8 | – | 3.65 | 16.2 | – | – | Activity [13]: Active; Activity [14]: Non-Toxic; Activity [15]: Non-Toxic; Activity [17]: Active; Survival [18]: 43%; Activity [19]: 68%; Activity [20]: 1%; Activity [21]: inactive
CC(C)=CCCC(C)=CCNCCNCCNCCN | 16 | – | > 150 | 4 | – | 8 | – | – | 2 | – | 0 | 0.06 | > 500 | > 500 | –
CC(C)=CCCC(C)=CCNCCNCCNCCNCCNCCN | 16 | 2 | > 150 | 8 | 1 | 8 | – | 4 | 4 | – | 0 | 0.06 | > 500 | > 500 | –
CC(C)=CCC/C(C)=C\CCC(C)=CCNCCNCCNCCNCCNCCN | 32 | 16 | 41.7 | 8 | 4 | 4 | 2 | 16 | 8 | 7.8 (≈ 3.41 µg/mL) | 2.88 | 10.7 | – | – | –
